ChEMBL document CHEMBL2321751, “Optimization of chloronitrobenzamides (CNBs) as therapeutic leads for human African trypanosomiasis (HAT)” (J Med Chem, 2013)
In brackets after ≈: the same amount, converted by molar mass.

What was measured:
[1] = tested on: Trypanosoma brucei brucei; experiment: Antitrypanosomal activity against blood stream stage of Trypanosoma brucei brucei after 48 hrs by Cell Titre Glo assay; assay type: functional, organism-based
Procedure, shortened: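 Culture-adapted parasites were grown in HMI-9 with 10% heat-inactivated FBS, 10% Serum Plus and penicillin/streptomycin to 1 × 10⁶ cells/mL, then diluted to 1 × 10⁴ cells/mL. DMSO dilution series were pin-transferred and plates held 48 h at 37 °C in 5% CO2. After 30 min at room temperature, CellTiter-Glo was added and luminescence read after 8 min.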

[2] = Kinetic solubility of the compound in PBS buffer at pH 7.4 after 18 hrs by UV spectrophotometric analysis; assay type: physicochemical; conditions: for solubility kinetic at 18 h: PBS buffer, pH 7.4, read-out: Kinetic_solubility; for Kinetic_solubility: buffer, pH 7.4, 18 h, BLD = below limit of detection
Procedure, shortened: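 Compound from a 10 mM stock was added to PBS pH 7.4 and left 18 h at room temperature. The suspension was filtered, and the filtrate was mixed 1:1 with 1-propanol. Solubility was derived from UV spectrum AUC (250–500 nm) relative to a 1-propanol/PBS reference. Run in triplicate.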

Raji = experiment: Cytotoxicity against human Raji cells after 72 hrs by Cell Titre Glo assay; assay type: cell-based
Procedure, shortened: (§1)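 Human cells grown to 80% confluence were plated in 384-well format and received compound dilutions by pin tool. After 72 h at 37 °C in 5% CO2, viability was measured by CellTiter-Glo luminescence.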

BJ = experiment: Cytotoxicity against human BJ cells after 72 hrs by Cell Titre Glo assay; assay type: cell-based; procedure, shortened: as §1
HEK293 = experiment: Cytotoxicity against HEK293 cells after 72 hrs by Cell Titre Glo assay; assay type: cell-based; conditions: Homo sapiens, HEK293, 72 h; procedure, shortened: as §1
HepG2 = experiment: Cytotoxicity against human HepG2 cells after 72 hrs by Cell Titre Glo assay; assay type: cell-based; conditions: HepG2, 72 h; procedure, shortened: as §1
[3] = tested on: Trypanosoma brucei brucei; experiment: Antitrypanosomal activity against Trypanosoma brucei brucei 221 after 48 hrs by Cell Titre Glo assay; assay type: functional, organism-based; conditions: Trypanosoma brucei, 221, 48 h
Procedure, shortened: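 Bloodstream-form parasites grown in HMI-9 with 10% heat-inactivated FBS, 10% Serum Plus and penicillin/streptomycin at 37 °C, 5% CO₂, to 1 × 10⁶ cells/mL. Diluted to 1 × 10⁴ cells/mL, then dosed with a DMSO dilution series by pin transfer. Incubated 48 h at 37 °C, 5% CO₂. Viability read by CellTiter-Glo luminescence. EC₅₀ from a variable-slope sigmoidal fit. Mean of six replicates, errors as 95% CI.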

[4] = tested on: Trypanosoma brucei gambiense; experiment: Antitrypanosomal activity against Trypanosoma brucei gambiense KO48 after 70 hrs by Alamar Blue assay; assay type: functional, organism-based; conditions: KO48, 70 h
Procedure, shortened: (§2)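 T. b. gambiense strains were grown in HMI-9 with 15% heat-inactivated FBS and 5% human serum. 10000 trypanosomes per well were seeded into serial drug dilutions and held 70 h at 37 °C in humidified 5% CO2. Resazurin was then added for a further 4–6 h, and fluorescence was read (ex 536/em 588 nm). IC50 was taken by linear regression from sigmoidal dose-inhibition curves.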

[5] = tested on: Trypanosoma brucei gambiense; experiment: Antitrypanosomal activity against Trypanosoma brucei gambiense DAL 898R after 70 hrs by Alamar Blue assay; assay type: functional, organism-based; procedure, shortened: as §2
[6] = tested on: Trypanosoma brucei gambiense; experiment: Antitrypanosomal activity against Trypanosoma brucei gambiense STIB930 after 70 hrs by Alamar Blue assay; assay type: functional, organism-based; conditions: STIB930, 70 h; procedure, shortened: as §2
[7] = Permeability of the compound at pH 7.4 by PAMPA; assay type: ADME; conditions: for Papp: PAMPA, read-out: permeability
Procedure, shortened: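 Compound (10 mM DMSO stock) was diluted in system solution buffer pH 7.4 and placed in the donor chamber of a PAMPA sandwich whose membrane was coated with GIT lipid. Acceptor buffer filled the acceptor chamber, and the assembly was stirred for 30 min. Donor and acceptor UV spectra (250–500 nm) were compared with a reference to give the permeability coefficient. Run in triplicate.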

[8] = tested on: Trypanosoma brucei rhodesiense; experiment: Antitrypanosomal activity against bloodstream forms of wild type Trypanosoma brucei rhodesiense STIB900 after 70 hrs by Alamar Blue assay; assay type: functional, organism-based; conditions: STIB900, 70 h
Procedure, shortened: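 T. b. rhodesiense STIB 900 was cultured in MEM with Earle's salts and Baltz supplements (0.2 mM 2-mercaptoethanol, 1 mM Na-pyruvate, 0.5 mM hypoxanthine, 15% heat-inactivated horse serum). 2000 bloodstream forms per well were exposed to serial drug dilutions for 70 h at 37 °C in humidified 5% CO2. Resazurin followed for 2–4 h, read by fluorescence (ex 536/em 588 nm). IC50 came from sigmoidal curves by linear regression.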

EC50 [1] | EC50 [3] | Papp [7] | Structure (SMILES) | EC50 (Raji) | EC50 (BJ) | EC50 (HEK293) | EC50 (HepG2) | also measured
0.5 µM |  |  | COc1cccc2sc(NC(=O)c3cc([N+](=O)[O-])ccc3Cl)nc12 |  |  |  |  | 
0.95 µM |  |  | O=C(Nc1cccc(C(F)(F)F)c1)c1cc([N+](=O)[O-])ccc1Cl |  |  |  |  | 
0.52 µM |  |  | O=C(Nc1cc(C(F)(F)F)ccc1Cl)c1cc([N+](=O)[O-])ccc1Cl |  |  |  |  | 
1.8 µM |  |  | O=C(Nc1cccc(Br)c1)c1cc([N+](=O)[O-])ccc1Cl |  |  |  |  | 
0.98 µM |  |  | COc1ccc2nc(NC(=O)c3cc([N+](=O)[O-])ccc3Cl)sc2c1 |  |  |  |  | 
1.1 µM |  |  | Cc1ccc2nc(NC(=O)c3cc([N+](=O)[O-])ccc3Cl)sc2c1 |  |  |  |  | 
> 33 µM |  |  | Cc1ccc2nc(NC(=O)c3cc([N+](=O)[O-])ccc3Cl)[nH]c2c1 |  |  |  |  | 
0.29 µM | 0.48 µM | 450 nm/s | O=C(Nc1cccc(-c2nc3ccccc3o2)c1)c1cc([N+](=O)[O-])ccc1Cl | > 25 µM | > 25 µM | > 25 µM | > 25 µM | solubility kinetic at 18 h [2]: 0.47 µM (≈ 0.185 µg/mL); EC50 [4]: 0.46 µM; EC50 [5]: 0.62 µM; EC50 [6]: 0.21 µM; EC50 [8]: 0.37 µM
> 33 µM |  |  | Cc1ccc(-c2nc3cc(Cl)ccc3o2)cc1NC(=O)c1cc([N+](=O)[O-])ccc1Cl |  |  |  |  | 
6.1 µM |  |  | O=C(Nc1ccc(-c2nc3ccccc3o2)cc1)c1cc([N+](=O)[O-])ccc1Cl |  |  |  |  | 
3.1 µM |  |  | O=C(Nc1cccc(-c2nc3ncccc3o2)c1)c1cc([N+](=O)[O-])ccc1Cl |  |  |  |  | 
4.1 µM |  |  | O=C(Nc1ccc(-c2nc3ccccc3[nH]2)cc1)c1cc([N+](=O)[O-])ccc1Cl |  |  |  |  | 
 | 1.1 µM | 80 nm/s | O=C(Nc1ccc(Cl)c(C(F)(F)F)c1)c1cc([N+](=O)[O-])ccc1Cl | > 27 µM | > 27 µM | > 27 µM | > 27 µM | solubility kinetic at 18 h [2]: 0.58 µM (≈ 0.22 µg/mL); EC50 [4]: 1.3 µM; EC50 [5]: 1.6 µM; EC50 [6]: 0.82 µM; EC50 [8]: 1.8 µM
 | 9.6 µM | 440 nm/s | O=C(Nc1cc(C(F)(F)F)cc(C(F)(F)F)c1)c1cc([N+](=O)[O-])ccc1Cl | 14 µM | 22 µM | 14 µM | > 27 µM | Kinetic_solubility [2]: BLD
 | 2.5 µM | 370 nm/s | O=C(Nc1nc(-c2ccc(F)c(F)c2)cs1)c1cc([N+](=O)[O-])ccc1Cl | 13 µM | > 27 µM | 8.3 µM | > 27 µM | Kinetic_solubility [2]: BLD; EC50 [4]: 0.63 µM; EC50 [5]: 1.6 µM; EC50 [6]: 0.56 µM; EC50 [8]: 1.5 µM
 | 4.6 µM | 30 nm/s | O=C(Nc1nc(-c2ccc(Cl)cc2)cs1)c1cc([N+](=O)[O-])ccc1Cl | 12 µM | 18 µM | 15 µM | > 27 µM | Kinetic_solubility [2]: BLD
 | 1.1 µM |  | O=C(Nc1ccc(-c2nc3ccccc3s2)cc1)c1cc([N+](=O)[O-])ccc1Cl | > 27 µM | > 27 µM | > 27 µM | > 27 µM | Kinetic_solubility [2]: BLD; permeability ([7]; pampa, BLD = below limit of detection): BLD
 | 0.3 µM | 2140 nm/s | O=C(Nc1cc(-c2nc3ccccc3o2)ccc1F)c1cc([N+](=O)[O-])ccc1Cl | > 25 µM | > 25 µM | > 25 µM | > 25 µM | Kinetic_solubility [2]: BLD
 |  |  | Nc1nc(N)nc(Nc2ccc([As]3SCC(CO)S3)cc2)n1 (configuration not stated) [MELARSOPROL] |  |  |  |  | EC50 [4]: 0.014 µM; EC50 [5]: 0.012 µM; EC50 [6]: 0.0067 µM; EC50 [8]: 0.0072 µM
 | 0.012 µM |  | N=C(N)c1ccc(OCCCCCOc2ccc(C(=N)N)cc2)cc1 [PENTAMIDINE] |  |  |  |  | EC50 [4]: 0.051 µM; EC50 [5]: 0.0009 µM; EC50 [6]: 0.0007 µM; EC50 [8]: 0.0006 µM
